Where a name gives a salt, the structure may show the parent alone.

Broadly, the logP is the decadic logarithm of the partition coefficient of the neutral form, usually between octanol and water. By IC50 is commonly meant the concentration that gives 50% inhibition. Usually EC50 stands for the concentration needed to bring the measured effect to its halfway point.

Test system in the first data set: not listed separately
Put plainly: in vitro. Conditions: human, SVG-A cells infected with JC polyomavirus M1/SVEdelta.
Regarding `CC(C)c1ccc2c(c1)CC[C@H]1[C@](C)(C(N)=O)CCC[C@]21C` [DEHYDROABIETAMIDE], the selectivity ratio was > 2.

As for `Cc1nccc2c1[nH]c1ccccc12` [HARMAN], the selectivity ratio was > 2.

In the case of `Cc1c(Cl)cccc1Nc1ccccc1C(=O)O` [TOLFENAMIC ACID], the selectivity ratio is > 3.

Take `COc1cc(C)c(C(=O)Oc2cc(C)c(C(=O)O)c(O)c2C)c(OC)c1C` [DIFFRACTAIC ACID]: the selectivity ratio is > 2.

Consider `O=C(O)c1ccccc1Nc1cccc(C(F)(F)F)c1` [FLUFENAMIC ACID], for which the selectivity ratio was > 3.

Consider `O=c1c2ccccc2oc2ccccc12` [XANTHONE], for which the selectivity ratio is > 2.

With `CCC(=O)Nc1ccc(Cl)c(Cl)c1` [PROPANIL], the selectivity ratio was > 2.

Take `CC(=O)O[C@H]1C[C@@]2(C)[C@@H](C[C@@H](O)[C@H]3[C@@]4(C)CC[C@@H](O)[C@@H](C)[C@@H]4CC[C@@]32C)/C1=C(\CCC=C(C)C)C(=O)O` [FUSIDIC ACID]: the selectivity ratio is > 2.

With `Cc1cccc(Nc2ccccc2C(=O)O)c1C` [MEFENAMIC ACID], the selectivity ratio is > 2.

Turning to `O=C(O)Cc1ccccc1Nc1c(Cl)cccc1Cl` [DICLOFENAC SODIUM], the selectivity ratio was > 2.

On to `Cc1c(Nc2ncccc2C(=O)O)cccc1C(F)(F)F` [FLUNIXIN MEGLUMINE], for which the selectivity ratio was > 2.

The data set is the same for the next values; noted with them: human, svg-a.
Turning to `CC1=C(/C=C/C(C)=C/C=C/C(C)=C\C(=O)O)C(C)(C)CCC1` [ISOTRETINOIN], the selectivity ratio was > 2.

As to `OC(c1cc(C(F)(F)F)nc2c(C(F)(F)F)cccc12)C1CCCCN1` (configuration not stated) [MEFLOQUINE], the selectivity ratio is > 2.

Test system in the next data set: not listed separately
Put plainly: in vitro. Conditions: human, SVG-A cells.
Regarding `CC(C)c1ccc2c(c1)CC[C@H]1[C@](C)(C(N)=O)CCC[C@]21C` [DEHYDROABIETAMIDE], the CC50 was > 40 µM.

Turning to `Cc1nccc2c1[nH]c1ccccc12` [HARMAN], the CC50 was > 40 µM.

Consider `CC1=C(/C=C/C(C)=C/C=C/C(C)=C\C(=O)O)C(C)(C)CCC1` [ISOTRETINOIN], for which the CC50 was > 40 µM.

For the molecule `COc1cc(C)c(C(=O)Oc2cc(C)c(C(=O)O)c(O)c2C)c(OC)c1C` [DIFFRACTAIC ACID], the CC50 was > 40 µM.

With `O=c1c2ccccc2oc2ccccc12` [XANTHONE], the CC50 is > 40 µM.

Take `CCC(=O)Nc1ccc(Cl)c(Cl)c1` [PROPANIL]: the CC50 was > 40 µM.

`COc1ccc([C@@H]2Sc3ccccc3N(CCN(C)C)C(=O)[C@@H]2OC(C)=O)cc1` [DILTIAZEM HYDROCHLORIDE]: the CC50 is > 40 µM.

With `CC(=O)O[C@H]1C[C@@]2(C)[C@@H](C[C@@H](O)[C@H]3[C@@]4(C)CC[C@@H](O)[C@@H](C)[C@@H]4CC[C@@]32C)/C1=C(\CCC=C(C)C)C(=O)O` [FUSIDIC ACID], the CC50 is > 40 µM.

On to `Cc1cccc(Nc2ccccc2C(=O)O)c1C` [MEFENAMIC ACID], for which the CC50 is > 40 µM.

The molecule `O=C(O)Cc1ccccc1Nc1c(Cl)cccc1Cl` [DICLOFENAC SODIUM] registered a CC50 of 30.5 µM.

Turning to `Cc1c(Nc2ncccc2C(=O)O)cccc1C(F)(F)F` [FLUNIXIN MEGLUMINE], the CC50 is > 40 µM.

The data set is the same for the next values; noted with them: human, svg-a.
In turn, `Clc1ccc(COC(Cn2ccnc2)c2ccc(Cl)cc2Cl)c(Cl)c1` (configuration not stated) [MICONAZOLE NITRATE] registered a CC50 of 22.9 µM.

The molecule `OC(c1cc(C(F)(F)F)nc2c(C(F)(F)F)cccc12)C1CCCCN1` (configuration not stated) [MEFLOQUINE] showed a CC50 of 16.1 µM.

Test system in a further data set: not listed separately
Put plainly: Lipophilicity, log P of the compound. The format is physicochemical. Conditions: octanol/water.
Molecule `OC(c1cc(C(F)(F)F)nc2c(C(F)(F)F)cccc12)C1CCCCN1` (configuration not stated) [MEFLOQUINE] came in with a logP of 2.47.

The subject of another data set is JC polyomavirus. Put plainly: Antiviral activity against JC polyomavirus Mad4 infected in human SVG-A cells assessed as inhibition of viral replication after 3 days. The format is functional, cell-based. Conditions: 72 h. In outline:
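SVG-A cells (2,000/well) in MEM with 2% heat-inactivated FBS and 4 mM L-glutamine were exposed to JCV(Mad4) plus compound over a concentration range for 60 min at 37°C. Drug-containing medium was then added. Cells were fixed, then stained for VP1 (PAb597) and DAPI and imaged. Infection rate was % VP1+/DAPI+ cells; inhibition was scaled to infected and uninfected controls. EC50 came from a sigmoid fit, n = 5.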
In the case of `OC(c1cc(C(F)(F)F)nc2c(C(F)(F)F)cccc12)C1CCCCN1` (configuration not stated) [MEFLOQUINE], the IC50 worked out at 4 µM.

The test system of a further data set is Plasma. Nature of the data set: Drug concentration in human plasma. Conditions: read-out: Drug uptake. Type of data set: ADME, cell-free.
As for `CC1=C(/C=C/C(C)=C/C=C/C(C)=C\C(=O)O)C(C)(C)CCC1` [ISOTRETINOIN], the concentration turned out to be 24 µM.

Regarding `COc1ccc([C@@H]2Sc3ccccc3N(CCN(C)C)C(=O)[C@@H]2OC(C)=O)cc1` [DILTIAZEM HYDROCHLORIDE], the concentration is 0.5 µM.

Turning to `CC(=O)O[C@H]1C[C@@]2(C)[C@@H](C[C@@H](O)[C@H]3[C@@]4(C)CC[C@@H](O)[C@@H](C)[C@@H]4CC[C@@]32C)/C1=C(\CCC=C(C)C)C(=O)O` [FUSIDIC ACID], the concentration turned out to be 19 µM.

In the case of `OC(c1cc(C(F)(F)F)nc2c(C(F)(F)F)cccc12)C1CCCCN1` (configuration not stated) [MEFLOQUINE], the concentration was 6 µM.

With `Cc1cccc(Nc2ccccc2C(=O)O)c1C` [MEFENAMIC ACID], the concentration came out at 40 µM.

As to `O=C(O)Cc1ccccc1Nc1c(Cl)cccc1Cl` [DICLOFENAC SODIUM], the concentration worked out at 8 µM.

In another data set the test system is JC polyomavirus. Put plainly: Antiviral activity against JC polyomavirus Mad1 infected in human PHFG cells assessed as inhibition of viral replication after 7 to 10 days.
Details: not given
Consider `OC(c1cc(C(F)(F)F)nc2c(C(F)(F)F)cccc12)C1CCCCN1` (configuration not stated) [MEFLOQUINE], for which the IC50 was determined as 5 µM.

For a further data set, the system named is JC polyomavirus. Nature of the data set: microbe, parasite or virus in culture. Type of data set: functional, cell-based. Conditions: M1/SVEdelta, SVG-A, 72 h.
`Cc1nccc2c1[nH]c1ccccc12` [HARMAN]: the EC50 is 14.4 µM.

In the case of `Cc1c(Cl)cccc1Nc1ccccc1C(=O)O` [TOLFENAMIC ACID], the midpoint of the response, the EC50, lay at 15 µM. The EC50 values of the last two molecules are within 1.5-fold of each other.

The molecule `CC1=C(/C=C/C(C)=C/C=C/C(C)=C\C(=O)O)C(C)(C)CCC1` [ISOTRETINOIN] displayed an EC50 of 4.4 µM.

For the molecule `COc1cc(C)c(C(=O)Oc2cc(C)c(C(=O)O)c(O)c2C)c(OC)c1C` [DIFFRACTAIC ACID], it took 14.4 µM to reach a half-maximal effect (EC50).

Regarding `O=C(O)c1ccccc1Nc1cccc(C(F)(F)F)c1` [FLUFENAMIC ACID], the midpoint of the response, the EC50, lay at 11 µM.

Consider `O=c1c2ccccc2oc2ccccc12` [XANTHONE], for which the midpoint of the response, the EC50, lay at 16.8 µM.

For `CCC(=O)Nc1ccc(Cl)c(Cl)c1` [PROPANIL], the EC50 turned out to be 7.8 µM. Compared with the last molecule, the EC50 is about 2.2-fold lower.

On to `COc1ccc([C@@H]2Sc3ccccc3N(CCN(C)C)C(=O)[C@@H]2OC(C)=O)cc1` [DILTIAZEM HYDROCHLORIDE], for which it took 8.5 µM to reach a half-maximal effect (EC50).

As to `CC(=O)O[C@H]1C[C@@]2(C)[C@@H](C[C@@H](O)[C@H]3[C@@]4(C)CC[C@@H](O)[C@@H](C)[C@@H]4CC[C@@]32C)/C1=C(\CCC=C(C)C)C(=O)O` [FUSIDIC ACID], the EC50 was 8.6 µM.

As for `OC(c1cc(C(F)(F)F)nc2c(C(F)(F)F)cccc12)C1CCCCN1` (configuration not stated) [MEFLOQUINE], a half-maximal response (EC50) required 4 µM and it took 3.9 µM to reach half-maximal inhibition (IC50).

For the molecule `Cc1cccc(Nc2ccccc2C(=O)O)c1C` [MEFENAMIC ACID], a half-maximal response (EC50) required 10.9 µM.

Turning to `O[C@H](c1cc(C(F)(F)F)nc2c(C(F)(F)F)cccc12)[C@@H]1CCCCN1` (racemic) [(R,S)-MEFLOQUINE], the EC50 amounted to 2.7 µM.

`O[C@@H](c1cc(C(F)(F)F)nc2c(C(F)(F)F)cccc12)[C@H]1CCCCN1` [(S,R)-MEFLOQUINE] had an EC50 of 4.5 µM.

`O=C(O)Cc1ccccc1Nc1c(Cl)cccc1Cl` [DICLOFENAC SODIUM]: a half-maximal effect (EC50) was put at 8.3 µM.

`Cc1c(Nc2ncccc2C(=O)O)cccc1C(F)(F)F` [FLUNIXIN MEGLUMINE] came in with an EC50 of 14.5 µM. Compared with the last molecule, the EC50 is about 1.7-fold higher.

The test system of the next data set is JC polyomavirus. Nature of the data set: Antiviral activity against JC polyomavirus M1/SVEdelta infected in human SVG-A cells assessed as inhibition of viral replication after 3 days. Conditions: 72 h.
Turning to `OC(c1cc(C(F)(F)F)nc2c(C(F)(F)F)cccc12)C1CCCCN1` (configuration not stated) [MEFLOQUINE], the IC50 came out at 4 µM.

The values are drawn from ChEMBL document CHEMBL1649190, “Identification and characterization of mefloquine efficacy against JC virus in vitro” (Antimicrob Agents Chemother, 2009).
